Data reported in PubChem BioAssay AID588484 (The Scripps Research Institute Molecular Screening Center, 2011).
The source made the active and inactive calls.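 The calls were made as follows: active = IC50 of 1 µM or lower against any of the four tested PAD enzyme isoforms; inactive = the rest, IC50 above 1 µM everywhere.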

Tests used:
Assay in all cases: PAD1-4 inhibitor IC50 determination, late-stage follow-up, selectivity assay for PAD4 inhibitor project, biochemical, colorimetric, BAEE substrate, recombinant PAD1-4 (AID 588484)
[1] = target: Protein-arginine deiminase type-3 (Homo sapiens) (UniProt Q9ULW8); settings: recombinant PAD1-4, BAEE citrullination, colorimetric absorbance; PAD3
Method in brief: (§1)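 System: recombinant PAD2, PAD3 or PAD4 enzyme, each assayed separately. Amount: PAD2/PAD3 0.5 µM, PAD4 0.2 µM. Medium: Tris pH 7.6, CaCl2, DTT. Also added: 10 mM BAEE substrate. Schedule: 15 min pre-incubation (37 °C), 15 min reaction. Detection: citrulline absorbance, 540 nm. Repeats: duplicate measurements at each compound concentration.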

[2] = target: Protein-arginine deiminase type-1 (Homo sapiens) (UniProt Q9ULC6); settings: recombinant PAD1-4, BAEE citrullination, colorimetric absorbance; PAD1
Method in brief: as §1

[3] = target: Protein-arginine deiminase type-2 (Homo sapiens) (UniProt Q9Y2J8); settings: recombinant PAD1-4, BAEE citrullination, colorimetric absorbance; PAD2
Method in brief: as §1

[4] = target: Protein-arginine deiminase type-4 (Homo sapiens) (UniProt Q9UM07); settings: recombinant PAD1-4, BAEE citrullination, colorimetric absorbance; PAD4
Method in brief: as §1

Measured: IC50

Sequence of Protein-arginine deiminase type-2 (Homo sapiens) (Q9Y2J8 whole entry, looked up): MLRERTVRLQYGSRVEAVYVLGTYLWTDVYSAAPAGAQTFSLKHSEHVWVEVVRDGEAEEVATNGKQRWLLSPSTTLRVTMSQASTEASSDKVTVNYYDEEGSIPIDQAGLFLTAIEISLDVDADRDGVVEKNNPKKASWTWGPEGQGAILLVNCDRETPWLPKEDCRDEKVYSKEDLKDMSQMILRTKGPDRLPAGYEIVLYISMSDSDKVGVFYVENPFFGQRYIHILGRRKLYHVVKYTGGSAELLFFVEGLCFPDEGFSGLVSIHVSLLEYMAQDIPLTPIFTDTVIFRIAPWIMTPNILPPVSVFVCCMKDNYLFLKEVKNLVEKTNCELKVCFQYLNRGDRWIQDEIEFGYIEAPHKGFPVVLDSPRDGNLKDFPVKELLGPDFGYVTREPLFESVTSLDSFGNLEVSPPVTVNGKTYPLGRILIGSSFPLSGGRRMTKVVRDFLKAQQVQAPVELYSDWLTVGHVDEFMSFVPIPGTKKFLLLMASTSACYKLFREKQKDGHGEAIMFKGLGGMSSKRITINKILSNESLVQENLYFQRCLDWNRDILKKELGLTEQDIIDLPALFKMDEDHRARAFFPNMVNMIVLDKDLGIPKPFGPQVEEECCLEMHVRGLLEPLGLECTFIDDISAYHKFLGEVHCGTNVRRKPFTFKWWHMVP
Sequence of Protein-arginine deiminase type-4 (Homo sapiens) (Q9UM07 whole entry, looked up): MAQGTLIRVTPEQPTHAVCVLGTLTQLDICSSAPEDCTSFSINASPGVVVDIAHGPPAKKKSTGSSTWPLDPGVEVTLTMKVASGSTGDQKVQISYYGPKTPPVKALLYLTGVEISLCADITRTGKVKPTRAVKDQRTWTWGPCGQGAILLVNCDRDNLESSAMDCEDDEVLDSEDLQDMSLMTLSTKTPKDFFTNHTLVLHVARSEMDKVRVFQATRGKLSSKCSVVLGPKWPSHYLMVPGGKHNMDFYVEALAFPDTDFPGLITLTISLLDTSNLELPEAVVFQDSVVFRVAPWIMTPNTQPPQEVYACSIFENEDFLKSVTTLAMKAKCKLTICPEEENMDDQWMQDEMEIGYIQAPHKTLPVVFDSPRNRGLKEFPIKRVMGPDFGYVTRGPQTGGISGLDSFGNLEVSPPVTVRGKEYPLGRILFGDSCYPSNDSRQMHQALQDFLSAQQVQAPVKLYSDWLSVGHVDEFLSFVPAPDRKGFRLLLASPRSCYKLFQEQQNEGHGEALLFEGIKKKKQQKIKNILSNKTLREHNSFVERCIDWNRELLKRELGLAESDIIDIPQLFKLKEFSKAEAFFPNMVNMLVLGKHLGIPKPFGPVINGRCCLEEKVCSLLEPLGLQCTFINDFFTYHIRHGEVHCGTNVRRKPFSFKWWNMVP
Sequence of Protein-arginine deiminase type-1 (Homo sapiens) (Q9ULC6 whole entry, looked up): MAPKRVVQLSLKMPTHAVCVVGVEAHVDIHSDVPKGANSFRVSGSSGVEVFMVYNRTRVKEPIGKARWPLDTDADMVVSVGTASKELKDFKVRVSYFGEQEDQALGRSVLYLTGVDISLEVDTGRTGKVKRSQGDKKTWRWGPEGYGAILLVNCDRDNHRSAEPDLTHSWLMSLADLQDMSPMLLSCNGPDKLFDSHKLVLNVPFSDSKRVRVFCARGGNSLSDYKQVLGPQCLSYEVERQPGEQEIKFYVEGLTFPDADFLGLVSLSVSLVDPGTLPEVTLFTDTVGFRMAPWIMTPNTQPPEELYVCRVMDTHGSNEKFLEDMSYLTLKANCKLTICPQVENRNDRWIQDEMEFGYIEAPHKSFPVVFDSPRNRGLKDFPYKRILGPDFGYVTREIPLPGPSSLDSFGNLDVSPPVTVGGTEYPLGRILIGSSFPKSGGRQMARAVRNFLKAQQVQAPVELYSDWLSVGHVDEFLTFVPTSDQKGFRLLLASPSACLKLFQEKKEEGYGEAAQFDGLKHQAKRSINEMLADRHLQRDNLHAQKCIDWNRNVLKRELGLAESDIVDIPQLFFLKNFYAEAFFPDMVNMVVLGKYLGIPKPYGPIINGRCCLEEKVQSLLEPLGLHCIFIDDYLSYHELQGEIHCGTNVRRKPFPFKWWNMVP
Sequence of Protein-arginine deiminase type-3 (Homo sapiens) (Q9ULW8 whole entry, looked up): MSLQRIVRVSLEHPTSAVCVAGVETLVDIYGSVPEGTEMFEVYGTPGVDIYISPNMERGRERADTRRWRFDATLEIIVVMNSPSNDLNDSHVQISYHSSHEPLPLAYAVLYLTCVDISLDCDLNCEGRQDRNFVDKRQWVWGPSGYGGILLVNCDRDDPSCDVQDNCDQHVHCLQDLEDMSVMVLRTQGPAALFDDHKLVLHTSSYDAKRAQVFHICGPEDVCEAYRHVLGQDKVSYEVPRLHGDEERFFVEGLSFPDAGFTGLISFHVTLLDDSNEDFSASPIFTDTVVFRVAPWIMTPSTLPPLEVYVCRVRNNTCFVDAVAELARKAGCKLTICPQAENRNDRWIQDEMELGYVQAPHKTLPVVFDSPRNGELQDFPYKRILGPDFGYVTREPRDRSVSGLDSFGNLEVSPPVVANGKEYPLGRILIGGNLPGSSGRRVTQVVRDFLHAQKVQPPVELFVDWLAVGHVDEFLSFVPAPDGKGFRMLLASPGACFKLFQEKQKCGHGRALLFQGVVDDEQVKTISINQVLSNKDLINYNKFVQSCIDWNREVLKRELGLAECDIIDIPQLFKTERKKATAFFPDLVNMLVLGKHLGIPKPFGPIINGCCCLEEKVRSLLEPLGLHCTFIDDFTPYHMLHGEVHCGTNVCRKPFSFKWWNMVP

COC1=C(Br)C(=O)c2ncccc2C1=O
inactive: all assays above
